The nature of series [1]: Toxicity in mouse assessed as drowsiness at 100 mg/kg, po measured after 45 mins. Format: organism-based. The following applies: in vivo, 0.75 h. The method, boiled down:
(§1)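 Acute oral toxicity per OECD 423. Mice were fasted 4 h, given a single 100 mg/kg oral dose, and observed for 45 min for signs of acute toxicity, compared with untreated controls.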

The test system of series [2] is Plasmodium falciparum. Kind of series: Antiplasmodial activity against chloroquine resistant ring stage Plasmodium falciparum INDO infected in human erythrocytes assessed as reduction in parasitemia at 2.25 uM incubated for 12 hrs by time-kill kinetics based FACS analysis relative to control. The series is classed as functional, Erythrocyte. Details: scale not given: the % may be the effect or the level left. The method, boiled down: (§2)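 PfINDO rings were exposed to 2.25 or 1.79 μM, with compound washed out by centrifugation at 12, 24, 36, 48 or 57 h. Cultures were then grown drug-free to a total of 96 h. Parasitemia at the end of the second cycle was counted by FACS on 10^5 cells.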
Background: In flow cytometry, cells or beads pass a laser one at a time.

The nature of series [3]: Toxicity in mouse assessed as changes in skin at 100 mg/kg, po measured after 45 mins. The series is classed as organism-based. The note with it: in vivo, 0.75 h. The method, boiled down:
as §1

The test system of series [4] is Plasmodium falciparum. The experiment in a line: Antiplasmodial activity against chloroquine resistant Plasmodium falciparum INDO infected in human erythrocytes assessed as inhibition of parasite growth incubated for 72 hrs by SYBR green I staining based fluorescence plate reader analysis. The series is classed as functional, organism-based. The note with it: Erythrocyte. The method, boiled down:
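Pf3D7 or PfINDO was cultured in O+ human erythrocytes at 37 °C under 5% O2/5% CO2/90% N2 and ring-synchronised with 5% sorbitol. Cultures were exposed to 0–100 μM in triplicate for 72 h, with final DMSO 0.4%. After SYBR Green I lysis buffer (1 h, dark, 37 °C), fluorescence was read at 485/530 nm. Chloroquine-well counts were subtracted as background, and IC50 was obtained by non-linear regression.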

Series [5] deals with Plasmodium falciparum. The experiment in a line: Antiplasmodial activity against chloroquine resistant segmental schizont stage Plasmodium falciparum INDO infected in human erythrocytes assessed inhibition of rupture at 5.62 uM preincubated with compound for 8 hrs followed by media replacement without compound and measured after 48 hrs by SYBR Green staining based FACS analysis. The series is classed as functional, organism-based. The following applies: Erythrocyte.

Series [6] deals with Plasmodium falciparum. The experiment in a line: Antimalarial activity against chloroquine resistant early schizont Plasmodium falciparum INDO infected in human erythrocytes assessed as inhibition of parasite growth incubated for 12 hrs. The series is classed as functional, organism-based. The following applies: Erythrocyte. The method, boiled down: (§3)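 PfINDO cultures were staged at 0–6 h (rings), 18–22 h (trophozoites), 30–34 h (early schizonts) and 40–44 h (late schizonts) post-invasion. Each was exposed to varying concentrations for 12 h, washed free of compound by centrifugation, and grown 48 h in drug-free medium. IC50 came from growth curves, with untreated culture as 100% and chloroquine-treated culture as 0% growth.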

Series [7] deals with Plasmodium falciparum. Kind of series: Antiplasmodial activity against chloroquine resistant Plasmodium falciparum INDO infected in human erythrocytes assessed as inhibition of parasite growth at 100 uM incubated for 72 hrs by SYBR green I staining based fluorescence plate reader analysis relative to control. Format: functional. The note with it: Erythrocyte. The method, boiled down: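 Single-concentration screen at 100 μM against PfINDO, triplicate wells, 72 h. Final DMSO was 0.4%. Growth was read by SYBR Green I lysis (excitation 485, emission 530 nm) and expressed relative to untreated culture, taken as 100% growth.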

In series [8] the test system is Plasmodium falciparum. The experiment in a line: Antiplasmodial activity against chloroquine resistant early ring stage Plasmodium falciparum INDO infected in human erythrocytes assessed as reduction in parasite growth at 10 times IC50 concentration preincubated for 6 hrs followed by media replacement without compound for 66 hrs and measured after 72 hrs by Giemsa-staining based analysis. The series is classed as functional, organism-based. The following applies: Erythrocyte. The method, boiled down: (§4)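 Ring-stage survival assay. PfCam3.1R539T or PfINDO rings (0–3 h post-invasion), 1% parasitemia, 2% haematocrit, were exposed to 10× IC50 for 6 h. Compound was removed by three PBS washes, then cultures were grown 66 h in fresh medium. At 72 h, stage progression was assessed on Giemsa smears and revival by SYBR Green I lysis. Triplicate biological samples.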

Series [9] in a line: Binding affinity to Plasmodium falciparum GAP50 assessed as equilibrium dissociation constant by SPR analysis. The method, boiled down: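 GAP50 at 50 μg ml−1 in 10 mM acetate pH 4.5 was amine-coupled (EDC/NHS) onto a CM5 chip. Analytes at several concentrations in 5% DMSO/1× PBS; association 60 s, dissociation 120 s, flow 30 μl min−1. Regeneration with 10 mM glycine pH 3.0 for 30 s. Sensorgrams fitted to a 1:1 Langmuir model giving ka, kd and KD.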
(Surface plasmon resonance follows binding to a sensor surface in real time, without labels.)

Series [10] deals with Plasmodium falciparum. The experiment in a line: Antiplasmodial activity against artemisinin-resistant early ring stage Plasmodium falciparum Cam3.1R539T infected in human erythrocytes assessed as reduction in parasite growth at 10 times IC50 concentration preincubated for 6 hrs followed by media replacement without compound for 66 hrs and measured after 72 hrs by Giemsa-staining based analysis. Format: functional, organism-based. The note with it: Erythrocyte. The method, boiled down:
as §4

Series [11] concerns Plasmodium falciparum. Kind of series: Binding affinity to Plasmodium falciparum GAP50 assessed as association constant by SPR analysis. The method, boiled down:
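SPR: GAP50 at 50 μg/ml in 10 mM acetate pH 4.5 was immobilised on a CM5 chip by EDC/NHS coupling. Analytes were run in 5% DMSO/PBS at 30 μl/min, with 60 s association and 120 s dissociation. The chip was regenerated with 10 mM glycine pH 3.0 for 30 s. Fits used a 1:1 Langmuir model.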

Series [12] deals with Plasmodium falciparum. The experiment in a line: Antimalarial activity against chloroquine resistant trophozoites-stage Plasmodium falciparum INDO infected in human erythrocytes assessed as inhibition of parasite growth incubated for 12 hrs. Format: functional, organism-based. The following applies: Erythrocyte. The method, boiled down: as §3
The nature of series [13]: Toxicity in mouse assessed as effect on urination at 100 mg/kg, po measured after 45 mins. The series is classed as organism-based. The following applies: in vivo, 0.75 h. The method, boiled down:
as §1

Series [14] can be described thus: Cytotoxicity against human Huh-7 cells assessed as reduction in cell viability incubated for 24 hrs by MTT assay. Format: toxicity, cell-based. For orientation: Formazan colour is commonly taken as a measure of viable cells.
The nature of series [15]: Cytotoxicity against human HEK293 cells assessed as reduction in cell viability incubated for 24 hrs by MTT assay. Format: toxicity, cell-based.
The nature of series [16]: Toxicity in mouse assessed as effect on eye colour at 100 mg/kg, po measured after 45 mins. Format: organism-based. The following applies: in vivo, 0.75 h. The method, boiled down: as §1
In series [17] the test system is Plasmodium falciparum. The experiment in a line: Antiplasmodial activity against chloroquine resistant schizont stage Plasmodium falciparum INDO infected in human erythrocytes assessed as prevention of schizont rupture at 4.30 uM incubated for 4 hrs by time-kill kinetics based FACS analysis. The series is classed as functional, organism-based. The following applies: Erythrocyte, dose 4.3 µM. The method, boiled down:
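PfINDO early schizonts (32–36 h post-invasion) and late schizonts (42–45 h post-invasion) were exposed to 5.62 or 4.30 μM for up to 16 h, washed at 4 h intervals, then cultured drug-free to a total of 96 h. Parasitemia was counted by FACS on 10^5 cells at the end of the second cycle; schizont rupture was checked microscopically.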

In series [18] the test system is Plasmodium falciparum. The experiment in a line: Antagonistic antiplasmodial activity against multidrug-resistant Plasmodium falciparum Cam3.1R539T infected in human erythrocytes at 8 times IC50 concentration incubated for 72 hrs in presence of mefloquine by SYBR green I staining based fluorescence assay. The series is classed as functional, organism-based. The note with it: Erythrocyte. The method, boiled down:
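P. falciparum Cam3.1R539T in O+ human erythrocytes, 1% parasitemia, 2% haematocrit. 8× IC50 stocks of test compound and standard drug were mixed at molar ratios 4:1, 3:2, 2:3 and 1:4, then serially diluted two-fold. Plates were incubated 72 h at 37 °C and read by SYBR Green I lysis. Controls were 0.4% DMSO (100% growth) and 4 μM chloroquine (0% growth). ΣFIC = FICA + FICB; <1 synergistic, 1.0–2.0 additive, >2.0 antagonistic.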

Series [19] deals with Plasmodium falciparum. The experiment in a line: Antiplasmodial activity against chloroquine resistant ring stage Plasmodium falciparum INDO infected in human erythrocytes assessed as reduction in parasitemia at 1.79 uM incubated for 12 hrs by time-kill kinetics based FACS analysis relative to control. Format: functional, Erythrocyte. Details: scale not given: the % may be the effect or the level left. The method, boiled down: as §2

The source made the active and inactive calls. The rule behind the calls is not given here.

With `Clc1ccc2c(N3CCN(CCCn4nnc(-c5ccc(Br)cc5)n4)CC3)ccnc2c1`, the Activity result is “Non-Toxic” in series [1]; around 22% with Plasmodium falciparum [2]; “Non-Toxic” in series [3]; “Non-Toxic” in series [13]; “Non-Toxic” in series [16]. Besides, the results for the IC50 in the series on Plasmodium falciparum [4], with Plasmodium falciparum [6] and with Plasmodium falciparum [12] were 2250 nM, 2810 nM and 2160 nM, respectively. In the series on Plasmodium falciparum [5], the outcome was Active. In addition, the inhibition at 100 µM with Plasmodium falciparum [7] was above 50%. Also, the result in the series with Plasmodium falciparum [8] and in the series on Plasmodium falciparum [10] was inactive. For the same molecule, the Kd in series [9] is below 100000 nM. The Ka in the series with Plasmodium falciparum [11] worked out at 2610 M⁻¹ s⁻¹. The half-maximal cytotoxic concentration (CC50) at 24 h in [14] worked out at 288000 nM; in [15], 400000 nM.
As for `O=C(Cn1nnc(-c2cccc([N+](=O)[O-])c2)n1)N1CCN(c2ccnc3cc(Cl)ccc23)CC1`, the outcome with Plasmodium falciparum [17] and with Plasmodium falciparum [8] was inactive. Further, the Activity entry is recorded as “Non-Toxic” in series [1]; “Non-Toxic” in series [3]; around 22% with Plasmodium falciparum [19]; “Non-Toxic” in series [13]; “Non-Toxic” in series [16]. Also, the outcome in the series with Plasmodium falciparum [18] and in the series on Plasmodium falciparum [10] was Active. Moreover, the IC50 was determined as 1790 nM in the series with Plasmodium falciparum [4], 2150 nM in the series on Plasmodium falciparum [6] and 2720 nM in the series on Plasmodium falciparum [12]. Further, the inhibition at 100 µM in the series on Plasmodium falciparum [7] was above 50%. For the same molecule, the Kd in series [9] was below 100000 nM. Further, the Ka in the series on Plasmodium falciparum [11] amounted to 1920 M⁻¹ s⁻¹. Besides, the CC50 at 24 h in series [14] was 400000 nM; in series [15], above 400000 nM.

The IC50 is the concentration needed to halve the response being measured. Usually inhibition stands for the change of the read-out against control, counted positive when it falls. The Kd is the concentration at which binding is half-saturated. A word on the CC50: it is the concentration giving 50% cytotoxicity.
